Results as given in PMC2796117 (Bioorganic & medicinal chemistry letters, 2009).

How the values were obtained:
[1] = test system: Gli activity (Shh pathway) in Shh-LIGHT2 cell line; test: Shh-LIGHT2 Gli-luciferase reporter assay; format: cell-based; conditions: for Gli repression / activity in Shh-LIGHT2 (in words): Shh-LIGHT2 cell line, concentrations ranging from 3.9 µM to 125 µM where stated
Outline: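 Shh-LIGHT2 Gli-reporter cells stimulated with ShhN-conditioned DMEM containing 0.5% (v/v) calf serum, then exposed to test compound over a concentration series (3.9 to 125 µM where stated). Gli activity read by Bright Glo luciferase, and cytotoxicity by Cell Titer Glo. EC50 approximated from concentration curves. % ECmax is inhibition relative to cyclopamine's ECmax, or for cytotoxic compounds relative to the highest effective non-cytotoxic concentration.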

Shh-LIGHT2 cells = test: Cytotoxicity by Cell Titer Glo; format: cell-based; conditions: for Cytotoxicity: Shh-LIGHT2 cells, cytotoxic above the stated concentration; for cytotoxicity (in words): any concentration
Outline: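 Cell Titer Glo luminescence in Shh-LIGHT2 Gli-reporter cells. Values are approximations read from concentration curves. Where compounds are cytotoxic, the Gli % ECmax is taken at the highest effective non-cytotoxic concentration.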

ShhN = ShhN (Homo sapiens, UniProt Q15465); test: Surface plasmon resonance; format: binding
Sequence of ShhN (Q15465 24-197 limits assumed, species assumed): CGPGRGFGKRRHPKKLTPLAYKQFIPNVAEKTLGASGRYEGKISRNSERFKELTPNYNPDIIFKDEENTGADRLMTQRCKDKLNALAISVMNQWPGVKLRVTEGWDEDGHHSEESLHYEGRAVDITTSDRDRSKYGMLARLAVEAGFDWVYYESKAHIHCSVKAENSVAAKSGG
Outline: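 Purified Sonic Hedgehog N-terminal peptide (ShhN) probed by surface plasmon resonance with test compound in PBS containing 5% (v/v) DMSO. Sensorgrams background-subtracted against DMSO. Binding expressed as KD in µM, with off-rates compared from the binding curves.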

Shh signaling = conditions: cell lines, human primary keratinocytes, synthetic model of human skin; cited from earlier work

Row | Structure (SMILES) | Gli repression / activity in Shh-LIGHT2 (in words) [1] | Cytotoxicity (Shh-LIGHT2 cells) | cytotoxicity (in words) (Shh-LIGHT2 cells) | % ECmax (footnote e) ([1]; taken relative to mock treatment (reporter values comparable to 6µM cyclopamine), cytotoxic compounds: highest effective non-cytotoxic concentration) [% ^e] | apparent off-rate (ShhN; SPR, compared with the (2S, 6R) 13-membered homolog) | Binding / affinity for ShhN by SPR (in words) (ShhN; purified ShhN, PBS buffer with 5% (v/v) DMSO) | effect on Shh signaling (Shh signaling)
1 | O=C(C[C@H]1C/C=C/CCCC(=O)O[C@@H](c2ccccc2)CNC1=O)NCc1ccc(Cl)cc1 [(1, S, R) (3)] | Gli suppression was ablated | none | neither compound displayed differences in cytotoxicity at any concentration |  |  |  | 
2 | O=C(C[C@@H]1C/C=C/CCC(=O)O[C@H](c2ccccc2)CNC1=O)NCc1ccc(Cl)cc1 [(0, R, S) (2), robotnikinin] | strong concentration-dependent Gli repression | none | neither compound displayed differences in cytotoxicity at any concentration | 91 | significantly longer | bound purified ShhN in a stoichiometric manner | blocks Shh signaling
